# What was measured:
# [1] = target: D2 (Homo sapiens, UniProt P14416); assay: PDSP radioligand binding, D2; details: 10 μM
# [2] = target: T1, A4B2 (Rattus norvegicus, UniProt P09483+P12390); assay: PDSP radioligand binding, A4B2; details: 10 μM
# [3] = target: A2B4 (Rattus norvegicus, UniProt P12389+P12392); assay: PDSP radioligand binding, A2B4; details: 10 μM
# [4] = target: 5HT6 (Homo sapiens, UniProt P50406); assay: PDSP radioligand binding, 5HT6; details: 10 μM
# [5] = target: D5 (Homo sapiens, UniProt P21918); assay: PDSP radioligand binding, D5; details: 10 μM
# [6] = target: D1 (Homo sapiens, UniProt P21728); assay: PDSP radioligand binding, D1; details: 10 μM
# Sequence of D1 (P21728 whole entry): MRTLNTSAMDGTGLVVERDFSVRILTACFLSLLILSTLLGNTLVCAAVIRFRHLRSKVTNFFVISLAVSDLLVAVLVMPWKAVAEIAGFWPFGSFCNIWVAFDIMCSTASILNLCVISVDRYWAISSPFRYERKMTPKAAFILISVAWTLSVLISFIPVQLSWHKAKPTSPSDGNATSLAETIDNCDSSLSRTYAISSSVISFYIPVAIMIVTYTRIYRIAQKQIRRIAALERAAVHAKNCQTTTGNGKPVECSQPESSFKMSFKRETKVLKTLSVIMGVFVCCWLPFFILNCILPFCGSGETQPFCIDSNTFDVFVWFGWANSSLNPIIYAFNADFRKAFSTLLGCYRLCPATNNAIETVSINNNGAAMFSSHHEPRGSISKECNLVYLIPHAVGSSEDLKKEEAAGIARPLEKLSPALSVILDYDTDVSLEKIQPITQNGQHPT
# [7] = target: 5HT5a (Homo sapiens, UniProt P47898); assay: PDSP radioligand binding, 5HT5a; details: 10 μM
# Sequence of 5HT5a (P47898 whole entry): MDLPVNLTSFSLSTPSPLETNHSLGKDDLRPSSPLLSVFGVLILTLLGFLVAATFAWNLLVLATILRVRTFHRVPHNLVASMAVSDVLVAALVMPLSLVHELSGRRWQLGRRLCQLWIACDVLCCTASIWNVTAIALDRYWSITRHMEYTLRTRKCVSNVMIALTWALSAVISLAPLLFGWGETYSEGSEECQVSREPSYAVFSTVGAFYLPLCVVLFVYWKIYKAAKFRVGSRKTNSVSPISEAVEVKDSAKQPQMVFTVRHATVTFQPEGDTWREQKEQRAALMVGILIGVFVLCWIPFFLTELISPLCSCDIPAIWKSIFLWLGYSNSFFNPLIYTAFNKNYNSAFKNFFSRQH
# [8] = target: Beta1 (Homo sapiens, UniProt P08588); assay: PDSP radioligand binding, Beta1; details: 10 μM
# [9] = target: Alpha1a (Homo sapiens, UniProt P35348); assay: PDSP radioligand binding, Alpha1a; details: 10 μM
# [10] = target: A3B4 (Rattus norvegicus, UniProt P04757+P12392); assay: PDSP radioligand binding, A3B4; details: 10 μM
# [11] = target: 5HT1D (Homo sapiens, UniProt P28221); assay: PDSP radioligand binding, 5HT1D; details: 10 μM
# [12] = target: 5HT1A (Homo sapiens, UniProt P08908); assay: PDSP radioligand binding, 5HT1A; details: 10 μM
# [13] = target: Alpha2b (Homo sapiens, UniProt P18089); assay: PDSP radioligand binding, Alpha2b; details: 10 μM
# Sequence of Alpha2b (P18089 whole entry): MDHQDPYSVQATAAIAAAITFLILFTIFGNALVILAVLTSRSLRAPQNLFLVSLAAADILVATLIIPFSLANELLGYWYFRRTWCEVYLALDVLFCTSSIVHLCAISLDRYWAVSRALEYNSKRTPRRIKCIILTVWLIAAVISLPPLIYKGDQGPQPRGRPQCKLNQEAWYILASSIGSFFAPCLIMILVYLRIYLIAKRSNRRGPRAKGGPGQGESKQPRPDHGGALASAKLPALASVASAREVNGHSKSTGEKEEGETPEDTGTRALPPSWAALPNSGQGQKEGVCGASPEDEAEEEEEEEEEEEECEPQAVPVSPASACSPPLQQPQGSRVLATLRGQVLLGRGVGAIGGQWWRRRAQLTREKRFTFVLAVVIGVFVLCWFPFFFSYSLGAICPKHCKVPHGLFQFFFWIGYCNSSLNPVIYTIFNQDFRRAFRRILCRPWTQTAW
# [14] = target: V1B (Homo sapiens, UniProt P47901); assay: PDSP radioligand binding, V1B
# [15] = tested on: GabaA; assay: PDSP radioligand binding, GabaA; details: 10 μM
# [16] = target: A7 (Rattus norvegicus, UniProt Q05941); assay: PDSP radioligand binding, A7 sourced from rodent brain; details: 10 μM
# Sequence of A7 (Rattus norvegicus, UniProt Q05941) (Q05941 23-502): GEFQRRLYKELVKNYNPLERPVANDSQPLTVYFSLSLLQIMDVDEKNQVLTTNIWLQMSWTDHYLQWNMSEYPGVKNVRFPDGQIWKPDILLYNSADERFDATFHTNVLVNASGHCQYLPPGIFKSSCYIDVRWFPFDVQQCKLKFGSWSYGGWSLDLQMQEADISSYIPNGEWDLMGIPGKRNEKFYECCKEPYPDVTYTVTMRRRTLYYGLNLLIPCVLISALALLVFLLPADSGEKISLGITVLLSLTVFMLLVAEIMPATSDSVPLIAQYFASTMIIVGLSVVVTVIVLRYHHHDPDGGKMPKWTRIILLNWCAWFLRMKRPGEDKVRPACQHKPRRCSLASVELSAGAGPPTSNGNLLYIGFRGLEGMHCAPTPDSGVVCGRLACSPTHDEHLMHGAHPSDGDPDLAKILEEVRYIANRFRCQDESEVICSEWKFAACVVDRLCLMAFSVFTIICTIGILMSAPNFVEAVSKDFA
# [17] = target: T1, A4B2; assay: PDSP radioligand binding, A4B2 sourced from rodent brain; details: 10 μM
# [18] = target: A3B2 (Rattus norvegicus, UniProt P04757+P12390); assay: PDSP radioligand binding, A3B2; details: 10 μM
# [19] = tested on: SNI mice; assay: Rotorod test of motor performance; format: in vivo, mouse; details: IV 10 mg/kg, 48 h after injection, third trial
# Summary of the method: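 SNI mice given IV vehicle or test compound 10 mg/kg in sterile saline, tested 48 h later. Automated rotorod accelerating to 40 rpm over 200 s. Two training runs; latency to fall recorded on third trial. n = 6 per group; two-tailed t test.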
# [20] = target: Beta2 (Homo sapiens, UniProt P07550); assay: PDSP radioligand binding, Beta2; details: 10 μM
# [21] = target: M3 (Homo sapiens, UniProt P20309); assay: PDSP radioligand binding, M3; details: 10 μM
# [22] = target: Alpha2a (Homo sapiens, UniProt P08913); assay: PDSP radioligand binding, Alpha2a; details: 10 μM
# [23] = target: H1 (Homo sapiens, UniProt P35367); assay: PDSP radioligand binding, H1; details: 10 μM
# [24] = target: calcium channel; assay: PDSP radioligand binding, calcium channel
# [25] = target: 5HT2A (Homo sapiens, UniProt P28223); assay: PDSP radioligand binding, 5HT2A; details: 10 μM
# [26] = target: M1 (Homo sapiens, UniProt P11229); assay: PDSP radioligand binding, M1; details: 10 μM
# [27] = target: V2 (Homo sapiens, UniProt P30518); assay: PDSP radioligand binding, V2
# [28] = target: M4 (Homo sapiens, UniProt P08173); assay: PDSP radioligand binding, M4; details: 10 μM
# [29] = tested on: mouse spared nerve injury (SNI) model; assay: Mechanical sensitivity; format: in vivo
# Summary of the method: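 Male C57Bl6/J mice with SNI (peroneal and tibial sciatic branches cut, sural spared), confirmed hypersensitive 2 weeks post-surgery and screened 21–60 days after SNI. Single intrathecal 10 μg in 5 μL saline (DMSO <5%, vehicle DMSO-matched). Blinded hindpaw von Frey, modified up–down, at set times. n = 4–11. Mean ± SEM; two-way ANOVA with Bonferroni. Repeat injections ≥14 days apart.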
# [30] = tested on: A7; assay: PDSP radioligand binding, A7; details: 10 μM
# [31] = target: V1A (Homo sapiens, UniProt P37288); assay: PDSP radioligand binding, V1A
# Sequence of V1A (P37288 whole entry): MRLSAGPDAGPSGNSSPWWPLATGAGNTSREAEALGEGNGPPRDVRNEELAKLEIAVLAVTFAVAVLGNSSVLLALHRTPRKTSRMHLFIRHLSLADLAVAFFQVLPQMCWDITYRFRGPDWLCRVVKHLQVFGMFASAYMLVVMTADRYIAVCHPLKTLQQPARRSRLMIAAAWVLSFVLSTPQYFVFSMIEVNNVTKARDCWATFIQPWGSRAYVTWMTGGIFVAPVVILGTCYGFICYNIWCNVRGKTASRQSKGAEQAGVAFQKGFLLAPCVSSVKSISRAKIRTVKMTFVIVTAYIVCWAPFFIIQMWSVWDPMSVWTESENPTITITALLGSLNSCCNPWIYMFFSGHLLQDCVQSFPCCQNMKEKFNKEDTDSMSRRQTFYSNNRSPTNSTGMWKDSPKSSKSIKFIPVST
# [32] = target: Alpha1b (Homo sapiens, UniProt P35368); assay: PDSP radioligand binding, Alpha1b; details: 10 μM
# [33] = target: NET (Homo sapiens, UniProt P23975); assay: PDSP radioligand binding, NET
# Sequence of NET (P23975 whole entry): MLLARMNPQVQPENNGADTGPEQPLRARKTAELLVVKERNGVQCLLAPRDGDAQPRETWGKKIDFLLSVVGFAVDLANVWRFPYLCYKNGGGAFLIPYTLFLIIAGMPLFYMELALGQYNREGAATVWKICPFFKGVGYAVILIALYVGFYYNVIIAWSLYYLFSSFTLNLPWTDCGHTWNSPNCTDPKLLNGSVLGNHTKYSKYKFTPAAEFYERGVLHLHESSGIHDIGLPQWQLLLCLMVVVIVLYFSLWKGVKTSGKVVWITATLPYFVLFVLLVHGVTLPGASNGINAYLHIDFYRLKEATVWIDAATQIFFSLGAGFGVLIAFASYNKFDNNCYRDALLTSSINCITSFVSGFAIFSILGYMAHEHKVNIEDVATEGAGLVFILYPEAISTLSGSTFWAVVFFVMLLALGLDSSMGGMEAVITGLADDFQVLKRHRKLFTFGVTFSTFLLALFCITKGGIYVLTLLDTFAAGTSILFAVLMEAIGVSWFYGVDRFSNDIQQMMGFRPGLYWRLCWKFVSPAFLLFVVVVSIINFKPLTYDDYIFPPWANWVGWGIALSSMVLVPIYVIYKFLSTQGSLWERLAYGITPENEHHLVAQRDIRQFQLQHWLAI
# [34] = tested on: BZP rat brain; assay: PDSP radioligand binding, BZP rat brain; details: 10 μM
# [35] = target: MOR (Homo sapiens, UniProt P35372); assay: PDSP radioligand binding, MOR; details: 10 μM
# Sequence of MOR (P35372 whole entry): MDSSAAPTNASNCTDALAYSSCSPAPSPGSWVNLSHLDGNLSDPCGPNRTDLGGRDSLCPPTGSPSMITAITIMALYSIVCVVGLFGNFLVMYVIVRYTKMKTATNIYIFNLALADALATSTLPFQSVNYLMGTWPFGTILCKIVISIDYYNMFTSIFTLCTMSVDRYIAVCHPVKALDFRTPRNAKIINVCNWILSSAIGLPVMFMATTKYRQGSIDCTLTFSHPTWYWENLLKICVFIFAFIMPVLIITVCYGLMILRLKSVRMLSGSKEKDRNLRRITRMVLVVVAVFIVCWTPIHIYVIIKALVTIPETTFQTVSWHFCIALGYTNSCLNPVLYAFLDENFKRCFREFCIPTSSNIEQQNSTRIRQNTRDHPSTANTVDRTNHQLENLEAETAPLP
# [36] = target: D3 (Homo sapiens, UniProt P35462); assay: PDSP radioligand binding, D3; details: 10 μM
# [37] = target: 5HT7 (Homo sapiens, UniProt P34969); assay: PDSP radioligand binding, 5HT7; details: 10 μM
# Sequence of 5HT7 (P34969 whole entry): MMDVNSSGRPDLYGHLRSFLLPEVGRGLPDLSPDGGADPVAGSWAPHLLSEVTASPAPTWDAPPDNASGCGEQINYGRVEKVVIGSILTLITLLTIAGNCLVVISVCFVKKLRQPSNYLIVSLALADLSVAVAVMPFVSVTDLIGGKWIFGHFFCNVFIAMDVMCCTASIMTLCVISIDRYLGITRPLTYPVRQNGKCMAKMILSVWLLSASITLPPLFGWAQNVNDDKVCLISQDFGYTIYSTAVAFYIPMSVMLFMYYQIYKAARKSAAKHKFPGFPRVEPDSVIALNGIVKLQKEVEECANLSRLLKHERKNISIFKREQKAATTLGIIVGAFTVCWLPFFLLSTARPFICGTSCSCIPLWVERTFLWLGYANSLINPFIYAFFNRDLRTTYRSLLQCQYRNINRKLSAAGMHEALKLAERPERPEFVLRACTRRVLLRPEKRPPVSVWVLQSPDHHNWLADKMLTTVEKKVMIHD
# [38] = target: DOR (Homo sapiens, UniProt P41143); assay: PDSP radioligand binding, DOR; details: 10 μM
# [39] = target: M2 (Homo sapiens, UniProt P08172); assay: PDSP radioligand binding, M2; details: 10 μM
# [40] = target: T2, σ2R/Tmem97 (Rattus norvegicus, UniProt Q5U3Y7); assay: Sigma 2 receptor competition binding with [3H]-ditolylguanidine; details: σ2R from rat PC12 cells
# T2 sequence (Q5U3Y7 1-176): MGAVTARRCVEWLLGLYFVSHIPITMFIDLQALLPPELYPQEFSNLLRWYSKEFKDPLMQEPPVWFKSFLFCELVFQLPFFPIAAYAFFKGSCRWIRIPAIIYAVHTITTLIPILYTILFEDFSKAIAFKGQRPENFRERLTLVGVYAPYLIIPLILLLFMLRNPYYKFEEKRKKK
# [41] = target: AMPA; assay: PDSP radioligand binding, AMPA
# T1 sequence (P09483 31-630): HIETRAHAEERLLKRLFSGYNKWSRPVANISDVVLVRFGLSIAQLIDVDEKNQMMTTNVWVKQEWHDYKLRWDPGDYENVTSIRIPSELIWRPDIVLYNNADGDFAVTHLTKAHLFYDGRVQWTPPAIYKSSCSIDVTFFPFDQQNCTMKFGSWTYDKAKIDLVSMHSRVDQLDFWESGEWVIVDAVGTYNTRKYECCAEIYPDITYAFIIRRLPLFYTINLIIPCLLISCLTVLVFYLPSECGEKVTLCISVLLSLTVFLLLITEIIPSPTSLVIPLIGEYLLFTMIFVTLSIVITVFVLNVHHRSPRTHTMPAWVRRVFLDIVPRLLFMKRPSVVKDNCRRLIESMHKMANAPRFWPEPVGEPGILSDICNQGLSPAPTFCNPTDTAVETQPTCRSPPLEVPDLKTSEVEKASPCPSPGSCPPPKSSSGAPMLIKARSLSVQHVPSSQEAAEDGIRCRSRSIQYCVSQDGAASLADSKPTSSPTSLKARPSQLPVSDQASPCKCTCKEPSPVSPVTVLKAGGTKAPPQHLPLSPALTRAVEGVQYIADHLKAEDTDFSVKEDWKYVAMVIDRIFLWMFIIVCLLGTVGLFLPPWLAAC
# T1 sequence (P12390 25-500): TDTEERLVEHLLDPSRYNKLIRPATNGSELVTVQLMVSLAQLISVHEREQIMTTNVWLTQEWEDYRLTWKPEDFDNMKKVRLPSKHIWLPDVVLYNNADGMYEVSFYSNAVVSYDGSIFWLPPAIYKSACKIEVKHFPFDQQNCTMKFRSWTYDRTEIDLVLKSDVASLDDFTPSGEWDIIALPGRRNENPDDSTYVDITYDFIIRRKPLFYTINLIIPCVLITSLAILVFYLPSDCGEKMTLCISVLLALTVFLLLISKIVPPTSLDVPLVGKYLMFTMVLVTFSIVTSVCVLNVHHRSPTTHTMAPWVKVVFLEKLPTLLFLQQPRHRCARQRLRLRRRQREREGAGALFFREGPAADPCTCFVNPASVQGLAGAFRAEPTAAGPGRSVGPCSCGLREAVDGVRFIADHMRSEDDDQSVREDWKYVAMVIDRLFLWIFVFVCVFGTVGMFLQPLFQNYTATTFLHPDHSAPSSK
smiles,measurement,setting,value
"OCCCN1CCCC2CC1c1cc(-c3ccc(C(F)(F)F)cc3)ccc12 (racemic) [UKH-1114, (±)-9-(4-(Trifluoromethyl)phenyl)-3,4,5,6-tetrahydro-1,6-methanobenzo[c]azocin-2(1H)-yl)propan-1-ol]","inhibition of radioligand binding (Ki column, footnote a)",[1],^a (<50% inhibition of radioligand binding at 10 μM)
same,"inhibition of radioligand binding (Ki column, footnote a)",[2],^a (<50% inhibition of radioligand binding at 10 μM)
same,"inhibition of radioligand binding (Ki column, footnote a)",[3],^a (<50% inhibition of radioligand binding at 10 μM)
same,"inhibition of radioligand binding (Ki column, footnote a)",[4],^a (<50% inhibition of radioligand binding at 10 μM)
same,"inhibition of radioligand binding (Ki column, footnote a)",[5],^a (<50% inhibition of radioligand binding at 10 μM)
same,"inhibition of radioligand binding (Ki column, footnote a)",[6],^a (<50% inhibition of radioligand binding at 10 μM)
same,"inhibition of radioligand binding (Ki column, footnote a)",[7],^a (<50% inhibition of radioligand binding at 10 μM)
same,"inhibition of radioligand binding (Ki column, footnote a)",[8],^a (<50% inhibition of radioligand binding at 10 μM)
same,"inhibition of radioligand binding (Ki column, footnote a)",[9],^a (<50% inhibition of radioligand binding at 10 μM)
same,"inhibition of radioligand binding (Ki column, footnote a)",[10],^a (<50% inhibition of radioligand binding at 10 μM)
same,"inhibition of radioligand binding (Ki column, footnote a)",[11],^a (<50% inhibition of radioligand binding at 10 μM)
same,"inhibition of radioligand binding (Ki column, footnote a)",[12],^a (<50% inhibition of radioligand binding at 10 μM)
same,"inhibition of radioligand binding (Ki column, footnote a)",[13],^a (<50% inhibition of radioligand binding at 10 μM)
same,Ki,[14],> 10 µM
same,"inhibition of radioligand binding (Ki column, footnote a)",[15],^a (<50% inhibition of radioligand binding at 10 μM)
same,"inhibition of radioligand binding (Ki column, footnote a)",[16],^a (<50% inhibition of radioligand binding at 10 μM)
same,"inhibition of radioligand binding (Ki column, footnote a)",[17],^a (<50% inhibition of radioligand binding at 10 μM)
same,"inhibition of radioligand binding (Ki column, footnote a)",[18],^a (<50% inhibition of radioligand binding at 10 μM)
same,"effect on motor performance (latency to fall, rotorod)",[19],no effect
same,"inhibition of radioligand binding (Ki column, footnote a)",[20],^a (<50% inhibition of radioligand binding at 10 μM)
same,"inhibition of radioligand binding (Ki column, footnote a)",[21],^a (<50% inhibition of radioligand binding at 10 μM)
same,"inhibition of radioligand binding (Ki column, footnote a)",[22],^a (<50% inhibition of radioligand binding at 10 μM)
same,"inhibition of radioligand binding (Ki column, footnote a)",[23],^a (<50% inhibition of radioligand binding at 10 μM)
same,Ki,[24],> 10 µM
same,"inhibition of radioligand binding (Ki column, footnote a)",[25],^a (<50% inhibition of radioligand binding at 10 μM)
same,"inhibition of radioligand binding (Ki column, footnote a)",[26],^a (<50% inhibition of radioligand binding at 10 μM)
same,Ki,[27],> 10 µM
same,"inhibition of radioligand binding (Ki column, footnote a)",[28],^a (<50% inhibition of radioligand binding at 10 μM)
same,time of peak relief of mechanical hypersensitivity after dosing,[29]; IT,48 h
same,effect on SNI-induced mechanical hypersensitivity,"[29]; single IT injection, 10 μg, vs vehicle",significant antimechanical hypersensitivity effects at either 24 or 48 h
same,"inhibition of radioligand binding (Ki column, footnote a)",[30],^a (<50% inhibition of radioligand binding at 10 μM)
same,Ki,[31],> 10 µM
same,"inhibition of radioligand binding (Ki column, footnote a)",[32],^a (<50% inhibition of radioligand binding at 10 μM)
same,Ki,[33],1.05 µM
same,"inhibition of radioligand binding (Ki column, footnote a)",[34],^a (<50% inhibition of radioligand binding at 10 μM)
same,"inhibition of radioligand binding (Ki column, footnote a)",[35],^a (<50% inhibition of radioligand binding at 10 μM)
same,"inhibition of radioligand binding (Ki column, footnote a)",[36],^a (<50% inhibition of radioligand binding at 10 μM)
same,"inhibition of radioligand binding (Ki column, footnote a)",[37],^a (<50% inhibition of radioligand binding at 10 μM)
same,"inhibition of radioligand binding (Ki column, footnote a)",[38],^a (<50% inhibition of radioligand binding at 10 μM)
same,"inhibition of radioligand binding (Ki column, footnote a)",[39],^a (<50% inhibition of radioligand binding at 10 μM)
same,affinity at σ2R/Tmem97 (in words),[40],high affinity
same,Ki,[41],> 10 µM
